High-throughput results deposited in PubChem by The Scripps Research Institute Molecular Screening Center.
HTRA1 inh: HTRA1 (human) protease inhibition; Q92743; recombinant HTRA1, FP-rhodamine activity-based probe, fluorescence polarization; inhibition, % at 5.96 µM; hit rate 0.5% among 340,000; AID 504803; in the data active = inhibition above about 36%
TCR-CD3 inh: inhibitors of human TCR-CD3 interaction | inhibition, % at 9.4 µM | TAMRA-labeled TCR probe fluorescence, biochemical | hit rate 0.37% among 360,000; in the data active = inhibition above about 19%;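 also: recombinant mutant TCR 2C K166C tagged with TAMRA read by polarization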
mABHD4 FP: inhibitors of mouse ABHD4; purified mABHD4, FP-Rh probe fluorescence polarization; inhibition, % at 8.92 µM; hit rate 0.54% among 370,000; AID 720543;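 active = inhibition exceeding the mean over every tested compound plus 3 SD, cut at about 30% in these data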
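Assay system: mouse ABHD4 enzyme, wild type / Also added: fluorescent activity-based probe FP-Rh / Doses: single nominal dose of 8.92 µM, 0.89% DMSO final / Timing: 45 min compound pre-incubation plus 60 min probe step, 25 °C / Signal: FP readout, ex 525 nm / em 598 nm / Control set: S159A mutant/DMSO as 100%, compound-well median as 0%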
Tn7 DDE FP: disrupts Tn7 cyclic peptide binding to fibrin D-Dimer-E complex. P02675. FP displacement of FITC-Tn7 peptide from fibrin DD(E); 0% = median of compound wells per plate. inhibition, % at 8.3 µM. hit rate 0.13% among 370,000. AID 720508;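 active = inhibition above the mean of compounds falling within the control limits plus 3 SD of them, cut at about 14% in these data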
Target sequence (P02675 whole entry, looked up): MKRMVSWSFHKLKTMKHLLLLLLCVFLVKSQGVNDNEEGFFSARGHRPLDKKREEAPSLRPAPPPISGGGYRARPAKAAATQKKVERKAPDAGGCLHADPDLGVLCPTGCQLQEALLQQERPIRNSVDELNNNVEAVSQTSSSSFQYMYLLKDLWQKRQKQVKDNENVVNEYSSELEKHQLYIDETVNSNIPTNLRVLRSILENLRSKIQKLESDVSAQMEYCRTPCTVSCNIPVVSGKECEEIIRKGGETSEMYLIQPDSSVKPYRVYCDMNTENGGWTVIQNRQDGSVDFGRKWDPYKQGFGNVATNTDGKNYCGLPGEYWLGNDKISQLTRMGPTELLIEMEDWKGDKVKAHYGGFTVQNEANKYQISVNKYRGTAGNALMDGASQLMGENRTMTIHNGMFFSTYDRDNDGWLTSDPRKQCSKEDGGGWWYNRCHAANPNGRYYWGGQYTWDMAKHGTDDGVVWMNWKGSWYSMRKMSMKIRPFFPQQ
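Test system – human fibrin DD(E) · Times – 10 min preincubation, 3 h with tracer, room temperature · Detection – fluorescence polarization of the labelled Tn7 tracer · Measure – percent inhibition normalized to high-control wells · Benchmarks – high control wells with 10 µM unlabelled Aha-Tn7 peptide (full inhibition) · Repeats – singlicate testing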
Tn6 DDE FP: inhibitors of Tn6 peptide binding to human fibrin DD(E); hit rate 0.21% among 370,000; inhibition, % at 8.3 µM; P02675; Fibrin DD(E) TRITC-Tn6 fluorescence polarization displacement;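 active = inhibition above a per-campaign cutoff: mean of compounds within control limits plus 3 SD, cut at about 15% in these data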
Tn6 DDE ctr: DD(E)-Tn6 binding inhibition, counter-screen; shares compounds with Tn6 DDE FP; Fibrin DD(E), TRITC-Tn6 fluorescence polarization displacement; 0% = median of compound wells, not DMSO; inhibition, % at 8.3 µM; hit rate 2% among 680; AID 720621;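 active = inhibition above the mean of test compounds lying between the control limits plus 3 SD of those, cut at about 14% in these data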
DDE Tn6 confirm: confirmation of inhibitors of Tn6 binding to human fibrin DD(E); shares compounds with Tn6 DDE FP; FP displacement of TRITC-Tn6 peptide from DD(E); 0% = per-plate median of test wells; inhibition, % at 8.3 µM; hit rate 10% among 680;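 active = inhibition above the mean of compounds lying within the control limits plus 3 SD, cut at about 16% in these data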
mABHD4 conf: ABHD4 (mouse) inhibition, FP confirmation | shares compounds with mABHD4 FP | purified mABHD4, FP-Rh probe fluorescence polarization | inhibition, % at 8.92 µM | hit rate 55% among 1,800;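 active = mean inhibition across replicates above the hit cutoff set in the primary screen, cut at about 30% in these data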
Large screens that a line does not name were inactive (follow-up assays come after a bar, where shown). Compounds with a hit are over-represented: about 1.3% of the library has one in this group of screens.

Cc1cc(C)nc(OC(C(=O)O)C(OCCc2ccccc2)(c2ccc(F)cc2)c2ccc(F)cc2)n1 (stereo unspecified)	mABHD4 FP 40 | mABHD4 conf 43
COc1ccc(NC(=O)/C(C#N)=C/c2cccnc2)c(OC)c1	none
CN(C)S(=O)(=O)c1cccc(C(=O)N2CCN(S(=O)(=O)c3ccc4c(c3)OCCO4)CC2)c1	none
CCOc1cc([N+](=O)[O-])cc(/C=C2/NC(=O)N(Cc3ccccc3F)C2=O)c1O	mABHD4 FP 31 | mABHD4 conf 54
Cc1cc[n+](-c2[nH]c(=O)sc2/C=N/NC([S-])=Nc2ccccc2)cc1C	mABHD4 FP 31 | mABHD4 conf inactive
CN1C(=O)N(c2ccccc2)C(Nc2nncs2)C1(C)C (stereo unspecified)	none
COC(=O)C1=C(C)N(Cc2ccccc2)C(=NCc2cccc(C(F)(F)F)c2)N[C@H]1c1cccc(C(F)(F)F)c1	none (no result: TCR-CD3 inh, mABHD4 FP, Tn7 DDE FP, Tn6 DDE FP)
Cc1cc([N+](=O)[O-])ccc1N=Nc1c(N)[nH]n(-c2ccccc2)c1=O	mABHD4 FP 30 | mABHD4 conf 41
O=C(O)c1ccccc1Nc1cccc(OCc2ccc3ccccc3n2)c1	mABHD4 FP 36.3 | mABHD4 conf 33.3
COc1ccc(NC(=O)C(c2cc3c(cc2[N+](=O)[O-])OCO3)N2CCN(C=O)CC2)cc1 (stereo unspecified)	mABHD4 FP 31 | mABHD4 conf inactive
O=C1NC(=O)/C(=C/c2cccc3ccccc23)S1	none
CCN(C(=S)NC(=O)c1ccco1)c1cccc2ccccc12	mABHD4 FP 36 | mABHD4 conf inactive
CCOc1ccccc1N1CCN(Cc2cccc(OC)c2O)CC1	none
COc1ccc(NC(=O)C(c2cc3c(cc2[N+](=O)[O-])OCO3)N(C)Cc2ccccc2)cc1 (stereo unspecified)	mABHD4 FP 67, Tn6 DDE FP 31 | Tn6 DDE ctr inactive | DDE Tn6 confirm inactive | mABHD4 conf inactive
Cc1cccc(N=Cc2cc3c(cc2[N+](=O)[O-])OCO3)c1	HTRA1 inh 40, mABHD4 FP 41 | mABHD4 conf inactive
COc1ccc(OC)c(NC(=O)C(=O)/C=C(\O)c2cc(OC)ccc2OC)c1	mABHD4 FP 35 | mABHD4 conf inactive
COC(=O)C1=C(C)N(Cc2ccccc2)C(=NCc2cccc(C(F)(F)F)c2)N[C@H]1c1cccc(F)c1	mABHD4 FP 37 | mABHD4 conf 44
COc1ccc(S(=O)(=O)N[C@H](C(=O)O)C(C)C)cc1	none
CNc1ccc(/C=C(\CCC(=O)O)c2nc3ccccc3s2)cc1[N+](=O)[O-]	mABHD4 FP 47 | mABHD4 conf 54
N=C1S/C(=C\c2ccco2)C(=O)N1c1ccc2c(c1)OCO2	mABHD4 FP 34 | mABHD4 conf inactive
Cc1ccc(-n2nc(C)c3c2OC(N)=C(C#N)C3c2ccc(C)o2)cc1 (stereo unspecified)	none
COc1cc(/C=C2\SC(=S)N(Nc3ccccc3)C2=O)cc(OC)c1OC	mABHD4 FP 33 | mABHD4 conf 40
Cc1ccccc1N=Nc1c(N)[nH]n(-c2ccccc2)c1=O	mABHD4 FP 34 (no result: HTRA1 inh, TCR-CD3 inh) | mABHD4 conf 43
COc1cccc(C(=O)Nc2ccccc2F)c1	none
Cc1ccc(NCc2cccc(B(O)O)c2)cc1	mABHD4 FP 59 | mABHD4 conf 61
Cc1[nH]c2ccccc2c1N=Nc1ccccc1C(=O)O	mABHD4 FP 56 | mABHD4 conf 69
Oc1ccc(Cl)cc1/C=C/c1ccc2cccc(O)c2n1	none
c1ccc(-c2csc(Nc3ccc4c(c3)OCO4)n2)cc1	mABHD4 FP 31.4 (no result: HTRA1 inh) | mABHD4 conf inactive
O=C(CNc1cccc2ccccc12)N/N=C/C(Br)=C/c1ccccc1	mABHD4 FP 32 | mABHD4 conf inactive
Cc1ccc(-n2c(O)c(C=Nc3ccccc3-c3n[nH]c(=S)[nH]c3=O)c3ccccc3c2=O)c(C)c1	none
CC(=O)Nc1ccc(C=NNc2ccc(S(=O)(=O)Nc3ccccc3C(=O)O)cc2[N+](=O)[O-])cc1	mABHD4 FP 55 | mABHD4 conf 77
Cc1nc(C(=O)N2CCCC(N3CCN(c4ccc(F)cc4)CC3)C2)cs1 (stereo unspecified)	none
COc1ccc(OC)c(N/C(C)=C/C(=O)c2ccncc2)c1	mABHD4 FP 49 | mABHD4 conf inactive
Cc1nc(NC(=O)COc2ccccc2)sc1C(=O)Nc1cccc(Cl)c1	mABHD4 FP 43 | mABHD4 conf 33
Cn1c(/C=C/c2ccc(Cl)cc2)nc2ccccc2c1=O	mABHD4 FP 57 | mABHD4 conf inactive
CC(NS(=O)(=O)c1cc(C(F)(F)F)ccc1Cl)C(=O)N(C)C1CCN(C)CC1 (stereo unspecified)	none
COc1ccc(C(c2sc3nc(C)nn3c2O)N2CC(C)OC(C)C2)cc1OC (stereo unspecified)	none
Cc1ccc(-c2csc3nc4ccc(C(=O)NCCO)cc4c(=O)n23)cc1	none
O=C(NCCCO)c1ccc2nc(-c3ccco3)c(-c3ccco3)nc2c1	mABHD4 FP 37 | mABHD4 conf inactive
CCN(c1ccc(NC(=O)COC(=O)c2ccc(C)s2)cc1)C(C)C	none
CCCCOc1ccc2c(c1)C(=O)c1cc(O)ccc1-2	mABHD4 FP 44 | mABHD4 conf 54
CN1CC=C2C(C#N)=C(N)C(C#N)(C#N)[C@H](c3cccc(Cl)c3)C2C1 (stereo partly specified)	mABHD4 FP 31, Tn6 DDE FP 18 | Tn6 DDE ctr inactive | DDE Tn6 confirm inactive | mABHD4 conf inactive
Cc1ccc(CN2CCN(Cc3cn[nH]c3-c3cccc(F)c3)CC2CCO)o1 (stereo unspecified)	none
COc1ccc(CNCc2cc3c(cc2[N+](=O)[O-])OCO3)cc1	mABHD4 FP 33 | mABHD4 conf inactive
CCCCn1c(N)c(N(CC(C)C)C(=O)c2ccc(N3C(=O)c4ccccc4C3=O)cc2)c(=O)[nH]c1=O	none
O=c1[nH]n2c(=O)c3c([nH]c2c1N=Nc1cccc(C(F)(F)F)c1)CCCC3	mABHD4 FP 59 | mABHD4 conf 66
CC(=O)c1cccc(N(C(=O)c2ccco2)C(C(=O)NC2CCCC2)c2cccs2)c1 (stereo unspecified)	none
